Measurements reported in ChEMBL document CHEMBL1150800, “Multiple-dose escalation study of the safety, pharmacokinetics, and biologic activity of oral AMD070, a selective CXCR4 receptor inhibitor, in human subjects” (Antimicrob Agents Chemother, 2007).
Values after ≈ are worked out from the molar mass of the structure shown.

Assays:
Homo sapiens [1] = assay: AUC ( 0 to infinity) in fasting healthy human at 400 mg, po administered as single dose after 12 hrs; format: ADME, organism-based, Plasma; design: dose 400 mg, time infinity, route oral; conditions: in vivo
Method in brief: (§1)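 Healthy male volunteers, three per cohort, one oral dose after 8-h overnight fast, fasting kept until 1 h post-dose. Plasma sampled predose and at 0.5, 1, 1.5, 2, 3, 4, 6, 8, 12, 16, 20, 24 h. Levels by validated HPLC-MS/MS (liquid-liquid extraction, positive-ion electrospray). Noncompartmental analysis, log-linear trapezoidal AUC, summarized per cohort.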

Homo sapiens [2] = assay: Apparent volume of distribution in fasting healthy human at 400 mg, po administered as single dose after 12 hrs; format: ADME, organism-based; conditions: in vivo; method in brief: as §1
Homo sapiens [3] = assay: Half life in fasting healthy human at 400 mg, po administered as single dose after 12 hrs; format: ADME, organism-based; conditions: in vivo; method in brief: as §1
[4] = Tmax in fasting healthy human at 100 mg, po administered every 12 hrs; format: ADME, organism-based; conditions: in vivo
Method in brief: (§2)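 Six healthy male volunteers per cohort received seven oral doses q12h. Morning doses followed an 8-h fast, with fasting continued until 1 h post-dose. After the final dose (72 h after the first), plasma was sampled pre-dose and at 0.5–24 h, and assayed by validated HPLC-MS/MS. Tmax came from individual noncompartmental analysis, summarized per cohort.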

[5] = Cmax in fasting healthy human at 100 mg, po administered every 12 hrs; format: ADME, organism-based; design: dose 100 mg, route oral; conditions: in vivo
Method in brief: (§3)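 Six healthy men per cohort dosed orally q12h for seven doses. Morning doses given after 8-h fast, with fasting until 1 h post-dose. After the final dose (72 h after the first) plasma was sampled predose and 0.5–24 h. Validated HPLC-MS/MS assay. Noncompartmental parameters (log-linear trapezoidal AUC) from all time points, summarized per cohort.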

[6] = Drug level in fasting healthy human at 100 mg, po administered every 12 hrs measured after 72 hrs; format: ADME, organism-based; conditions: in vivo, read-out: Drug uptake; method in brief: as §3
[7] = Drug level in fasting healthy human at 100 mg, po administered every 12 hrs measured after 84 hrs; format: ADME, organism-based; conditions: in vivo, read-out: Drug uptake; method in brief: as §3
[8] = AUC (0 to 12 hrs) in fasting healthy human at 100 mg, po administered every 12 hrs measured between 72 to 84 hrs postdose; format: ADME, organism-based; design: dose 100 mg, time < 12 hr, route oral; conditions: plasma; method in brief: as §3
Homo sapiens [9] = assay: Apparent volume of distribution in fasting healthy human at 100 mg, po administered every 12 hrs; format: ADME, organism-based; conditions: in vivo; method in brief: as §3
Homo sapiens [10] = assay: Half life in fasting healthy human at 100 mg, po administered every 12 hrs; format: ADME, organism-based; conditions: in vivo; method in brief: as §3
[11] = Tmax in fasting healthy human at 200 mg, po administered every 12 hrs; format: ADME, organism-based; conditions: in vivo; method in brief: as §2
[12] = Cmax in fasting healthy human at 200 mg, po administered every 12 hrs; format: ADME, organism-based; design: dose 200 mg, route oral; conditions: in vivo; method in brief: as §3
[13] = Drug level in fasting healthy human at 200 mg, po administered every 12 hrs measured after 72 hrs; format: ADME, organism-based; conditions: in vivo, read-out: Drug uptake; method in brief: as §3
[14] = Drug level in fasting healthy human at 200 mg, po administered every 12 hrs measured after 84 hrs; format: ADME, organism-based; conditions: in vivo, read-out: Drug uptake; method in brief: as §3
Homo sapiens [15] = assay: Apparent volume of distribution in fasting healthy human at 200 mg, po administered every 12 hrs; format: ADME, organism-based; conditions: in vivo; method in brief: as §3
Homo sapiens [16] = assay: Half life in fasting healthy human at 200 mg, po administered every 12 hrs; format: ADME, organism-based; conditions: in vivo; method in brief: as §3
[17] = Tmax in fasting healthy human at 400 mg, po administered every 12 hrs; format: ADME, organism-based; conditions: in vivo; method in brief: as §2
[18] = Cmax in fasting healthy human at 400 mg, po administered every 12 hrs; format: ADME, organism-based; design: dose 400 mg, route oral; conditions: in vivo; method in brief: as §3
[19] = Drug level in fasting healthy human at 400 mg, po administered every 12 hrs measured after 72 hrs; format: ADME, organism-based; conditions: in vivo, read-out: Drug uptake; method in brief: as §3
[20] = Drug level in fasting healthy human at 400 mg, po administered every 12 hrs measured after 84 hrs; format: ADME, organism-based; conditions: in vivo, read-out: Drug uptake; method in brief: as §3
[21] = AUC (0 to 12 hrs) in fasting healthy human at 400 mg, po administered every 12 hrs measured between 72 to 84 hrs postdose; format: ADME, organism-based; design: time < 12 hr, dose 400 mg, route oral; conditions: plasma; method in brief: as §3
Homo sapiens [22] = assay: Apparent volume of distribution in fasting healthy human at 400 mg, po administered every 12 hrs; format: ADME, organism-based; conditions: in vivo; method in brief: as §3
Homo sapiens [23] = assay: Half life in fasting healthy human at 400 mg, po administered every 12 hrs; format: ADME, organism-based; conditions: in vivo; method in brief: as §3
Homo sapiens [24] = assay: Decrease in CD4 cell count in fasting healthy human at 100 mg, po administered every 12 hrs measured after 24 hrs relative to baseline; format: functional; design: scale not given: the % may be the effect or the level left
Method in brief: (§4)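 CD4+ counts drawn before the first dose and at 2, 4, 6, 8 and 24 h after the final (seventh) q12h oral dose in fasting healthy men. Each post-dose value divided by the baseline value to give a ratio. Deviation from no effect tested by Wilcoxon rank sum, dose trend by Jonckheere-Terpstra.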

Homo sapiens [25] = assay: Decrease in CD4 cell count in fasting healthy human at 200 mg, po administered every 12 hrs measured after 24 hrs relative to baseline; format: functional; design: scale not given: the % may be the effect or the level left; method in brief: as §4
Homo sapiens [26] = assay: Decrease in CD4 cell count in fasting healthy human at 400 mg, po administered every 12 hrs measured after 24 hrs relative to baseline; format: functional; design: scale not given: the % may be the effect or the level left; method in brief: as §4
Homo sapiens [27] = assay: Induction of leucocytosis in po dosed fasting healthy human assessed as increase in WBC count; format: functional, organism-based
Method in brief: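 Total WBC drawn predose and at 2, 4, 6, 8 and 24 h after oral dosing (single-dose cohorts from 200 mg, and multiple-dose cohorts). Ratio taken to baseline. WBC ratio against plasma concentration at all sampling times (n = 232) fit to an Emax model giving Emax and EC50. Per-subject maximum ratio also fit to dose, AUC0-24 and Cmax.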

[28] = AUC (0 to 12 hrs) in fasting healthy human at 200 mg, po administered every 12 hrs measured between 72 to 84 hrs postdose; format: ADME, organism-based; design: dose 200 mg, time < 12 hr, route oral; conditions: plasma; method in brief: as §3

NCCCCN(Cc1nc2ccccc2[nH]1)[C@H]1CCCc2cccnc21 [MAVORIXAFOR]
AUC (Homo sapiens [1]): 6716 ng·h/mL
Vd (Homo sapiens [2]): 918 L
t1/2 (Homo sapiens [3]): 11.2 h
Tmax [4]: 1.7 h
Cmax [5]: 461 ng/mL
concentration at 72 h [6]: 6.8 ng/mL
concentration at 84 h [7]: 12 ng/mL
AUC at 12 h [8]: 937 ng·h/mL
Vd (Homo sapiens [9]): 2663 L
t1/2 (Homo sapiens [10]): 15.9 h
Tmax [11]: 1.8 h
Cmax [12]: 793 ng/mL
concentration at 72 h [13]: 31 ng/mL
concentration at 84 h [14]: 33 ng/mL
Vd (Homo sapiens [15]): 1923 L
t1/2 (Homo sapiens [16]): 11.2 h
Tmax [17]: 1.8 h
Cmax [18]: 2300 ng/mL
concentration at 72 h [19]: 122 ng/mL
concentration at 84 h [20]: 137 ng/mL
AUC at 12 h [21]: 7660 ng·h/mL
Vd (Homo sapiens [22]): 966 L
t1/2 (Homo sapiens [23]): 12 h
Activity (Homo sapiens [24]): 80%
Activity (Homo sapiens [25]): 80%
Activity (Homo sapiens [26]): 80%
EC50 (Homo sapiens [27]): 0.039 µg/mL (≈ 0.112 µM)
AUC at 12 h [28]: 1590 ng·h/mL
